Only some compounds are listed: those with a hit (about 1.9% of all), similar ones and a draw of the others.
M5 antag = antagonists of human muscarinic M5 receptor (CHRM5); CHO-hM5 cells, Fluo-8 calcium fluorescence, ACh EC80; inhibition, % at 3 µM; 360,000 tested, 0.59% active; AID 624040;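 active = inhibition above a per-plate cutoff, the mean of that plate's test compounds plus 3 SD, cut at about 27% in these data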;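 also: 0% = acetylcholine EC80 with DMSO and 100% = DMSO without agonist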
Target sequence (P08912 whole entry, looked up): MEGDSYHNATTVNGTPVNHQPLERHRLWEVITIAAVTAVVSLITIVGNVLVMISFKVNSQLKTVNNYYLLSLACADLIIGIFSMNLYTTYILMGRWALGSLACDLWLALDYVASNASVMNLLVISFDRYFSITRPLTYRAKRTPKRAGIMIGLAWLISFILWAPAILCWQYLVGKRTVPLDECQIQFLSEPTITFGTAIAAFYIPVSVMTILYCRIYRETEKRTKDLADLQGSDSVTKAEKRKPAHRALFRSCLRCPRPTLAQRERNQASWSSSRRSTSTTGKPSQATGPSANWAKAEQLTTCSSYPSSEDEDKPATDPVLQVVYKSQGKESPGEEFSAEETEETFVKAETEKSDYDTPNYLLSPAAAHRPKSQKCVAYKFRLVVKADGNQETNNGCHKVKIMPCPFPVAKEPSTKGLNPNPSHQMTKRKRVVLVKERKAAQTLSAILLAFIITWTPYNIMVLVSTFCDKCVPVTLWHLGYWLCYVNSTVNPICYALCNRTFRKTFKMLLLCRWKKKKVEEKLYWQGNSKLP
M4 ag = agonists of human muscarinic M4 receptor (CHRM4). P08173. CHO-K1 hM4/Gqi5, Fluo-8 calcium fluorescence; vehicle 0%, full acetylcholine response 100%. activation, % at 3 µM. 360,000 tested, 0.14% active. AID 624127;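 active = activation above the run mean over all test wells plus 3 SD, cut at about 32% in these data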;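 also: peak over basal fluorescence ratio per well then scaled between controls; 0% = DMSO wells and 100% = acetylcholine at EC100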
CHRM4 PAM = potentiates acetylcholine response at human M4 receptor; 360,000 tested, 0.4% active; activation, % at 3 µM; P08173; CHO-K1 hM4/Gqi5, Fluo-8 calcium fluorescence, ACh EC20; 0% = ACh EC20, 100% = maximal ACh;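 active = activation above its plate's cutoff, the mean activation of sample wells plus 3 SD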
M5 ag = CHRM5 agonism in calcium assay; 360,000 tested, 0.19% active; CHO-K1 hM5 cells, Fluo-8 calcium fluorescence; 0% DMSO wells, 100% maximal acetylcholine response; activation, % at 3 µM;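 active = activation above the run's mean over test compounds plus 3 SD, cut at about 23% in these data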;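 also: signal is peak over basal fluorescence ratio across the kinetic read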
M4 antag = blocks acetylcholine activation of human M4 receptor | inhibition, % at 3 µM | 360,000 tested, 0.73% active | CHO-hM4 cells, ACh EC80, Fluo-8 calcium fluorescence | AID 624125 | P08173;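 active = inhibition above its plate's cutoff, the mean inhibition of sample wells plus 3 SD, cut at about 27% in these data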;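 also: 0% = acetylcholine EC80 with DMSO and 100% = DMSO without agonist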
CHRM5 PAM = potentiates acetylcholine response at human M5 receptor | CHO-K1 hM5, Fluo-8 calcium, ACh EC20 PAM; 0% = ACh EC20, 100% = ACh EC100 | 360,000 tested, 0.3% active | activation, % at 3 µM;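 active = activation above the run cutoff, the mean activation of all test compounds plus 3 SD, cut at about 18% in these data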
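Assay system – human M5 receptor in CHO-K1 cells · Read-out – % activation, ACh-normalized · Technique – Fluo-8 calcium fluorescence · Dosing – single-point, 3 µM nominal · Incubation – Fluo-8 loading 80 min at 37 °C plus 30 min room temperature · Repeats – singlicate, one well per test compound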
Starred values were filed as active, the others as inactive.

SMILES | M5 antag | M4 ag | CHRM4 PAM | M5 ag | M4 antag | CHRM5 PAM
CCOC(=O)c1sc(NC(=O)CN2C(=O)NC3(CCCCCCC3)C2=O)c(C(=O)OCC)c1C | -1.5 | 0.2 | 11.4 | 0.3 | 27.3* | 2.1
Cc1cc(F)ccc1-c1cc(C(=O)NCc2ccc(C(F)(F)F)cc2)[nH]n1 | 4.8 | 20.5 | -3.5 | 32.8* | -7.1 | 0.9
Fc1ccc(NC(=S)NC2CC3CCCC(C2)N3Cc2cccs2)cc1 (stereo not drawn) | 31.8* | 3.4 | -5.6 | -6.1 | 8.2 | -13.9
Oc1ccc(-c2n[nH]c(C(F)(F)F)c2-c2ccccc2)c(O)c1 | 63.6* | 28.9 | -18.7 | 1.6 | 46.8* | -15.0
Cc1cc(-c2nnc(SCC(=O)Nc3ccc(C)c(C)c3)n2N)n[nH]1 | -17.9 | 0.7 | 1.3 | -1.8 | 8.4 | 20.5*
CCCNC(=O)CCc1cc(C(C)(C)C)c(O)c(C(C)(C)C)c1 | -8.0 | -1.1 | -1.6 | -3.0 | 1.0 | 4.1
Clc1ccc(OCc2cn3ccccc3n2)c2ncccc12 | 35.0* | 0.7 | -1.1 | -4.6 | -5.2 | -12.2
c1ccc(CN2OCC3Cn4c(nc5ccccc54)C32)cc1 (stereo not drawn) | -2.8 | 0.5 | 7.4 | -0.5 | -16.3 | 7.3
Cc1ccc(-c2cc(C(=O)N3N=C(C(F)F)CC3(O)C(F)F)c3ccccc3n2)cc1C (stereo not drawn) | -1.0 | 2.7 | -5.0 | 2.0 | 9.1 | -6.9
CC(C)C(=O)Nc1cccc(-c2nc3ncccc3o2)c1 | 9.0 | 2.9 | 1.3 | -0.7 | 8.5 | -5.9
Cc1cc(C)nc(Nc2nc3ccccc3o2)n1 | 15.1 | 0.4 | -6.2 | -3.2 | -9.8 | -8.7
Nc1ccc(CN2CCCCCC2)cc1 | 3.5 | 0.5 | -0.7 | -11.3 | -1.6 | 38.5*
O=S(=O)(c1ccc(N2CCOCC2)cc1)N1CCOCC1 | -9.7 | 0.6 | 4.7 | -3.9 | -5.3 | 8.3
CN(C)CCC(=O)N1c2ccccc2Sc2ccc(Cl)cc21 | 99.5* | 0.3 | -24.4 | -10.1 | 95.8* | -19.8
O=S1(=O)CCOC[C@H](c2ccccc2)N1Cc1ccccc1F | -2.1 | 1.3 | 4.8 | -2.0 | -0.4 | 0.8
COc1ccc(S(=O)(=O)NCC(=O)Nc2ccc(F)cc2)cc1 | 2.7 | 0.6 | 3.7 | -0.2 | 8.0 | -1.4
CN1CCC(Oc2ccc(Sc3ccccc3)cc2)CC1 | 16.7 | 12.1 | -17.5 | -4.2 | 34.0* | -10.2
CCc1ccc(OCC(=O)NNC(=O)c2cnccn2)c(Br)c1 | -5.2 | 1.1 | 20.4* | -5.5 | -18.7 | 3.4
COC(=O)CCCCNC(=O)Nc1ccccc1 | -0.2 | 1.0 | 5.6 | 0.8 | 7.4 | 23.0*
CC(=NNc1nc2ccccc2o1)c1ncccn1 | 50.7* | 6.3 | -1.4 | 6.1 | 57.7* | -19.9
CCc1noc(N)c1C(=O)Nc1ccc(Cl)cc1 | -5.2 | 0.4 | 4.9 | -2.8 | 4.9 | 5.1
O=C(Nc1ccc(F)cc1)Nc1ccccc1F | 9.0 | 6.9 | 1.7 | 0.3 | -5.4 | -10.4
Cc1ccc(NS(=O)(=O)c2ccc(C(=O)N3CCCC(C(F)(F)F)C3)cc2)cc1 (stereo not drawn) | 13.2 | 34.1* | -5.6 | 53.8* | 13.6 | -12.4
Cc1cc(Nc2nc3ccccc3[nH]c2=O)n(-c2ccccc2)n1 | -8.6 | 7.6 | -6.2 | -1.8 | -16.0 | 23.3*
CCC(c1nc2ccccc2[nH]1)n1c(=O)c(-c2cccnc2)nc2ccccc21 (stereo not drawn) | 2.3 | -2.3 | -1.9 | 0.3 | 13.4 | 2.2
N=c1c2c3c(sc2nc2n1CCCCC2)CCCCC3 | 6.6 | 3.5 | -23.8 | -5.9 | 28.7* | -12.0
COc1cc(C=O)ccc1OCCCOc1ccccc1C(=O)O | -11.5 | 0.5 | 31.6* | 1.3 | 10.0 | 5.9
Cc1ccccc1OCCNCC(C)O (stereo not drawn) | 11.2 | 1.8 | 11.7 | 6.9 | -12.4 | 28.2*
